# According to PubChem BioAssay AID871 (The Scripps Research Institute Molecular Screening Center, 2007):
# Screen size: about 190,000 compounds; about 1,800 (0.95%) were called active.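 Rule for the calls: active = activation above the screen-wide mean of compound activation plus 3 SD (cut at about 130% in these data); inactive = the rest.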 Only a selection was taken, and actives are over-represented in it overall.
# Experiment: IL-6 driven STAT3 reporter potentiators, primary screen, U3A cells, luciferase, luminescence, MLSCN library (AID 871);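 note: 0% = background luminescence of wells with medium and substrate only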
# Details: IL-6 STAT3-luciferase reporter, at 5.6 µM, stronger effect = higher value
# Summary of the method: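 system = STAT3-luciferase reporter U3A cells | reagent = IL-6 stimulus at 33 ng/mL final | timing = 1 h compound pre-exposure, 6 h IL-6 stimulation, 37 °C | measured by = luminescence | evaluation = % activation versus median of IL-6-stimulated wells | control set = IL-6-only wells as 100% reference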
row,Compound,activation (% of control)
1,CCOc1ccc(CN(CCCl)CCCl)cc1C(=O)OC,96.4% (inactive)
2,CC1=CC(=Cc2sc3ccccc3[n+]2C)C=C(C)O1,30.2% (inactive)
3,N#CC1=C(N)Oc2c(c(=O)oc3ccccc23)C1c1ccccc1OC(=O)c1cccs1 (stereo not given),106% (inactive)
4,COc1cc(-n2c(=S)[nH]c3ccc(C)cc3c2=O)c(Cl)cc1Cl,156% (active)
5,CCOCCc1c(O)[nH]c(=S)[nH]c1=O,99.3% (inactive)
6,O=C(Nc1cccc2ccccc12)N1CCC2(CC1)OCCO2,105% (inactive)
7,C/C(CCc1c[nH]c2ccccc12)=N\O,98% (inactive)
8,CC(=O)c1c(C)n(C(C)C)c2ccc(O)cc12,102% (inactive)
9,CCOP(=S)(OCC)SCOC(=O)NCC(=O)OC,106% (inactive)
10,CCC/C(=N\O)c1c[nH]c2ccccc12,153% (active)
